Screens from PubChem.
T cruzi repl = T. cruzi replication inhibition. T. cruzi beta-gal in NIH3T3, luminescence, 90 h. inhibition, % (no concentration beside the values). actives 1.4% (n = 300,000). AID 1885;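 active = mean inhibition across valid replicates above about 55%, limit read from the data; inconclusive = mean below that limit but half or more replicates reach it; inactive = mean below it, under half of replicates reach it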;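 note: signal also drops with host cell toxicity which is not excluded here; 0% = plate median of DMSO wells and 100% = zero luminescence signal; higher percent means less beta-gal luminescence so fewer parasites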
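System – NIH/3T3 host cells with β-galactosidase reporter T. cruzi · Doses – single 50 nL compound addition per well in DMSO · Reagent – 5000 T. cruzi trypomastigotes/well · Medium – Low-serum DMEM with 2% FBS · Timing – ≥90 h infection period, 3 h prior cell attachment · Evaluation – parasite load inhibition, % · Technique – GalScreen luminescence, 60 min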
Beta apoptosis = blocks beta cell apoptosis. INS-1E cytokine-induced death, ATP luminescence, 48 h; percent of positive-control rescue, neutral wells zero. AID 435005. protection from apoptosis, % (concentration not given with the values). actives 0.8% (n = 300,000);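 active = Every replicate reaches about 75%, or at least half do and their mean reaches it too, limit read from the data; inconclusive = At least half of replicates reach the limit but their mean does not; inactive = Under half of replicates reach the limit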;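 note: 0% = cytokine-treated negative control wells and 100% = positive control rescue; higher means more ATP so stronger rescue from cytokine killing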
Calb FLC = affects C. albicans growth with fluconazole; C. albicans CaCi-2 + fluconazole, Alamar Blue growth, 48 h; growth inhibition, % (no concentration beside the values); actives 0.57% (n = 300,000);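 active = growth inhibition above about 58% in most replicates, limit read from the data, passing the limit was not always enough; inconclusive = exactly half the replicates above a set limit; inactive = most replicates below a set limit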;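 note: all wells also contain fluconazole at 8 µg/ml as a sub-toxic cotreatment; 0% = median of DMSO wells and 100% = median of geldanamycin control wells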
Mdm2 MdmX PPI = human Mdm2/MdmX binding inhibition; inhibition, % at 8 µM; actives 3% (n = 330,000); AID 485346; SaOS-2 split-luciferase Mdm2/MdmX complementation, luminescence;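 active = inhibition of at least 50% at 8 µM in the primary screen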
Target sequence (O15151 whole entry, looked up): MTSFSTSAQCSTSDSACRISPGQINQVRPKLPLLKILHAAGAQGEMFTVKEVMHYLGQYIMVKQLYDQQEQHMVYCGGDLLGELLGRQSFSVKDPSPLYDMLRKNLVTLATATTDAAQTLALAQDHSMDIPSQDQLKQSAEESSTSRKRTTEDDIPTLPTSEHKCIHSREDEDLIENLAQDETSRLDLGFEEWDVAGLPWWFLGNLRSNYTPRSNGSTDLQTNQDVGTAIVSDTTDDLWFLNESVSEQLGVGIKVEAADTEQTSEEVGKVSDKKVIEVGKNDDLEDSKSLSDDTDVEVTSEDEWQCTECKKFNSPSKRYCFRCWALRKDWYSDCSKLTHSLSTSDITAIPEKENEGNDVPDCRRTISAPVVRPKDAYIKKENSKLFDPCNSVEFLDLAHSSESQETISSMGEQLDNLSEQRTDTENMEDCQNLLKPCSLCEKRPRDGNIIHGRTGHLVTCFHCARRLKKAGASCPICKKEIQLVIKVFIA
Target sequence (Q00987 whole entry, looked up): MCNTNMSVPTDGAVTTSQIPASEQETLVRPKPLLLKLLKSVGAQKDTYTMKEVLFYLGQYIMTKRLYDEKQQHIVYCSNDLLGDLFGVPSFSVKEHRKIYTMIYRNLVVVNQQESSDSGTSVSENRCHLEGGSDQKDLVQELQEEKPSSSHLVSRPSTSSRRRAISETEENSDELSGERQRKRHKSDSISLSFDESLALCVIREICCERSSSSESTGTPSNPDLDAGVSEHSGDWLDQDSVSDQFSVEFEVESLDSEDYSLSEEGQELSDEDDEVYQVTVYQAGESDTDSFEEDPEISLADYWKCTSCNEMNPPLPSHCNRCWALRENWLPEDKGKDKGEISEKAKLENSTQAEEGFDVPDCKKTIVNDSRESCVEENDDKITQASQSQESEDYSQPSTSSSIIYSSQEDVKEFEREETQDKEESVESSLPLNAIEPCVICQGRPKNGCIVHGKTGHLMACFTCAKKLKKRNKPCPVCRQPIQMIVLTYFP
CSC inhib = cancer stem cell inhibition; AID 2717; cancer stem cell-like cells viability, luminescence; actives 1.1% (n = 300,000); inhibition, % at 7.5 µM; in the data active = inhibition above about 75%; inconclusive = no clear call, values can overlap the other calls; tested in HMLE shEcad cells
NLRP3 yeast inh = inhibitors of NALP3 inflammasome in yeast. Yeast reconstituted NLRP3/ASC/caspase-1, beta-gal luminescence, 24 h. inhibition, % at 10 µM. actives 0.39% (n = 330,000);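 active = inhibition of 50% or more; inactive = inhibition below 50%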;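 note: plate controls were induced DMSO wells for no effect and uninduced yeast grown without galactose for full effect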
Mdm2 MdmX conf = human Mdm2/MdmX binding inhibition, confirmed; inhibition, % at 8 µM; AID 489028; actives 55% (n = 10,000); luminescent assay; shares compounds with Mdm2 MdmX PPI; in the data active = inhibition above about 40%
Full FLuc ctr = full-length luciferase inhibition in Mdm2/MdmX counter-screen | SaOS-2 full-length luciferase counterscreen, luminescence | actives 77% (n = 6,200) | inhibition, % at 8 µM | shares compounds with Mdm2 MdmX PPI;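 active = mean inhibition at 8 µM reaching about 37%, which flags the compound as non-specific, limit read from the data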;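 note: p53-null SaOS-2 cells with luciferase driven by a doxycycline-inducible promoter; compound on cells about two nights before reading with doxycycline added after day one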
Starred values were filed as active, the others as inactive; ? = inconclusive; · = not tested or not shown. Hits are enriched below; roughly 5.3% of the tested compounds scored in any of these assays.

SMILES	T cruzi repl	Beta apoptosis	Calb FLC	Mdm2 MdmX PPI	CSC inhib	NLRP3 yeast inh	Mdm2 MdmX conf	Full FLuc ctr
CC(C)Cn1c(CN2CCN(C)C(CCO)C2)nc2ccccc21 (centres undefined)	23	-5	15	6	-9	1	·	·
C[C@H]1O[C@@H](O[C@H]2[C@@H](O)C[C@H](O[C@H]3[C@@H](O)C[C@H](O[C@H]4CC[C@@]5(C)[C@H](CC[C@@H]6[C@@H]5C[C@@H](O)[C@]5(C)[C@@H](C7=CC(=O)OC7)CC[C@]65O)C4)O[C@@H]3C)O[C@@H]2C)C[C@H](O)[C@@H]1O	8	6	-1	82*	100*	19	75*	15
CCOc1ccc(C(=O)/C=C/c2ccc(OC)c(OC)c2)cc1	-11	0	31	22	12	18	·	·
CC(C)(C)c1nnc(N/N=C/c2ccccc2O)n(N)c1=O	45	·	-31	59*	·	-3	82*	22
COc1cc2nc(NC(=O)c3ccccc3)[nH]c(=O)c2cc1OC	5	-3	-9	-22	0	4	·	·
COc1cc(OC)cc(C(=O)Nc2nc(-c3ccccc3)c(-c3ccccc3)o2)c1	29	25	-19	56*	24	-24	36	·
c1ccc(CNc2ncnc3sccc23)cc1	-22	38	21	22	-7	18	·	·
Clc1cccc(-c2ccc(-c3nc4ccccn4c3NCc3ccccc3)cc2)c1	·	·	·	59*	·	34	-57	·
CCN1CCN(c2ccc(S(=O)(=O)N3CCCCC3)cc2NC(=O)/C=C/c2ccc(OC(F)F)cc2)CC1	52	·	18	82*	10	25	52*	69*
CC(=O)Nc1ccc(NC(=O)Nc2cccc3ccccc23)cc1	5	-4	6	5	-11	13	·	·
Clc1ccccc1/C=N/NC1=Nc2cccc3cccc1c23	8	13	-15	27	1	24	·	·
CCCC(=O)NC(c1ccc(Cl)cc1Cl)c1ccc2cccnc2c1O (centres undefined)	64*	94*	-2	81*	109*	15	85*	55*
Cc1cc(C)c(S(=O)(=O)NCC2CCC(C(=O)NCCCN3CCC(C)CC3)CC2)c(C)c1 (centres undefined)	27	-3	19	51*	-3	7	5	·
COc1ccc2[nH]c3c(c2c1)CCNC3=O	-2	-9	-2	71*	-23	14	48*	34
COc1cc(C(=O)NNC(=S)NC(=O)c2ccccc2C)cc(OC)c1OC	-5	12	-12	23	13	-12	·	·
Cc1nc(NC(=O)C2CCCC2)sc1Cc1ccc2c(c1)OCO2	7	1	-22	-52	24	23	·	·
COC(=O)N1C(=O)[C@@](c2ccccc2)(C2CCCCC2)N1C(=O)OC	-12	-3	-3	66*	32	-11	45*	49*
CCN(Cc1ccccc1)C(=O)c1ccc(SC)cc1OC	-2	-1	14	-7	3	-4	·	·
COc1ccc(-c2c3c(nc4sc5c(Cl)nc(C)nc5c24)CCC3)cc1	-2	0	-8	99*	-26	7	-21	·
Cc1cc(-c2ccc(C)c(S(=O)(=O)NCc3ccc(Br)cc3)c2)on1	28	-4	-2	64*	13	19	52*	42*
COc1ccc(C2=NOC(C(=O)Nc3cc(C)on3)C2)cc1 (centres undefined)	-6	-7	6	6	-6	6	·	·
COc1ccc(O)c(C2NC(CC(C)C)(C(=O)O)C3C(=O)N(Cc4ccccc4)C(=O)C23)c1 (centres undefined)	-10	-3	4	-24	-4	-1	·	·
COc1cc(OC)cc(C(=O)N2CCN(c3ccc(N4CCOCC4)nn3)CC2)c1	5	2	6	1	-5	12	·	·
CCCc1c(NC(=O)Nc2ccc(Cl)cc2Cl)cnn1-c1ccccc1	10	·	-4	86*	47	15	75*	43*
COc1ccc2nc3oc(C(=O)NC4CCN(Cc5ccccc5)CC4)cc3cc2c1	·	·	·	98*	22	42	91*	20
SMILES	T cruzi repl	Beta apoptosis	Calb FLC	Mdm2 MdmX PPI	CSC inhib	NLRP3 yeast inh	Mdm2 MdmX conf	Full FLuc ctr
CN(C)C(=O)c1c([N+](=O)[O-])c(C(C)(C)C)nn1C	-35	1	-2	24	-8	3	·	·
COc1ccc(CCNC(=O)c2cc3c(=O)n4ccccc4nc3n(C3CCCCC3)c2=N)cc1OC	47	1	-1	58*	21	4	26	·
CN(C)c1ccc(C2C=C(c3ccc(Cl)cc3OC(F)F)Nc3ncnn32)cc1 (centres undefined)	27	11	-17	66*	58	-6	54*	49*
CCn1c(N2CCN(C(=O)c3ccco3)CC2)nc2ccccc21	-4	-6	-6	-22	-13	9	·	·
CCN(CCCNC(=O)c1cc2c(-c3cccc(OC)c3)nn(C)c2s1)Cc1ccccc1	42	-5	2	55*	7	24	26	·
O=C(Cn1c(C(=O)N2CCc3ccccc3C2)cc2sccc21)c1ccccc1	37	11	6	-2	8	-2	·	·
O=S(=O)(c1ccc2c(c1)C(=NO)c1cc(S(=O)(=O)N3CCCCC3)ccc1-2)N1CCCCC1	77*	106*	-14	95*	122*	4	99*	2
O=C(N/N=C/c1ccc(O)cc1)c1cccc(C(F)(F)F)c1	-18	-9	27	-15	-10	12	·	·
Oc1ccc(Cl)cc1/C=C/c1ccc2cccc(O)c2n1	21	·	-1	60*	·	9	39	63*
COc1ccc(-c2cc(-c3nc4ccccn4c3NCc3ccccc3)ccc2OC)cc1	·	125*	·	99*	98*	28	99*	52*
O=C(c1sc2ccccc2c1Cl)N(Cc1ccco1)C1CCS(=O)(=O)C1 (centres undefined)	9	0	16	26	-9	4	·	·
Cc1cc(=O)oc2c1ccc1oc(/C(=N/O)c3ccccc3)c(C)c12	18	10	5	58*	42	9	28	·
Cc1cnc(NC(=O)COc2cccc3c2OC(C)(C)C3)s1	0	1	-4	77*	-8	37	68*	42*
CCN(CC)c1ccc(S(=O)(=O)N2CCOCC2)cc1NC(=O)c1cc(=O)c2ccccc2o1	10	24	0	51*	-3	8	23	·
CC1CCCCC1N(C)C1CCN(C(=O)CNC(=O)/C=C/c2cccc(Cl)c2)CC1 (centres undefined)	38	-3	3	53*	31	9	52*	92*
CCn1c(SCC(=O)Nc2sc3c(c2C#N)CCC(C(C)(C)C)C3)nnc1-c1ccco1 (centres undefined)	-1	-2	-32	43	1	11	·	·
Cc1ccsc1/C=N/NC(=O)c1cc(-c2ccncc2)nc2ccccc12	-49	4	1	58*	78*	9	60*	58*
O=C(NCc1cccnc1)/C(=C\c1ccc(-c2ccc(Br)cc2)o1)S(=O)(=O)c1ccccc1	30	107*	3	96*	10	-1	99*	51*
